Experimental findings from ChEMBL document CHEMBL1153925, “Synthesis, characterization and biological activity of ring-substituted 6-benzylamino-9-tetrahydropyran-2-yl and 9-tetrahydrofuran-2-ylpurine derivatives” (Bioorg Med Chem, 2009) are described below.

Each structure is given as a SMILES string. The source made the active and inactive calls. No cut-off for these calls is given here.

The test concerns Nicotiana tabacum. Put plainly: Cytokinin activity in tobacco callus assessed as stimulation of callus growth relative to 6-benzylaminopurine. The class given is functional, organism-based. In a few lines:
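Compounds dissolved in DMSO, diluted with water to 5 × 10^-2 M stock, then diluted in medium to 10^-8 to 10^-4 M. Final DMSO ≤0.2%; solvent control 0.2% DMSO. Readout was cytokinin-dependent tobacco callus growth. Activity is expressed relative to 10^-6 M BAP (=100%) at each compound's optimal concentration. Five replicates per concentration; whole test run at least twice.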

Regarding `COc1ccc(CNc2ncnc3c2ncn3C2CCCCO2)cc1OC` (centres undefined), the result was inactive.

Turning to `COc1ccc(CNc2ncnc3c2ncn3C2CCCCO2)c(OC)c1OC` (centres undefined), the result was inactive.

As for `COc1cc(CNc2ncnc3c2ncn3C2CCCCO2)cc(OC)c1` (centres undefined), the outcome was inactive.

For `COc1ccc(CNc2ncnc3c2ncn3C2CCCCO2)c(OC)c1` (centres undefined), the outcome was inactive.
